ChEMBL document CHEMBL1129524, “Potent inhibitors of acyl-CoA:cholesterol acyltransferase. 2. Structure-activity relationships of novel N-(2,2-dimethyl-2,3-dihydrobenzofuran-7-yl)amides” (J Med Chem, 1996)
pIC50: −log10 of the molar value.

System: Rattus norvegicus
Assay: Total cholesterol lowering activity tested by administered orally to rats at dose 10(mg/kg) once a day for 3 days
Assay type: functional
How it was run: (§1)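 Male Wistar rats received the compound orally once daily for 3 days. Each night they ate a diet with 2% cholesterol, 1% cholic acid, 20% casein, 45% sucrose, 12% coconut oil, 4% KC flock, 1% vitamin mix, 7% mineral mix and 8% dried fish powder. Serum total cholesterol was then measured. Activity is the observed reduction as a percentage of the control-minus-normal difference.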

Structure (SMILES)	Change [%]
Cc1cc(C)c(NC(=O)C(C)(C)CCCCOc2ccc(Cl)cc2)c2c1CC(C)(C)O2	-61
CCCCCCCCCCC1(C(=O)Nc2c(C)ccc3c2OC(C)(C)C3)CCCC1	-52
Cc1cc(C)c(NC(=O)C(C)(C)CCCCCCOCC(C)C)c2c1CC(C)(C)O2	-62
Cc1cc(C)c(NC(=O)C(C)(C)CCCCCc2ccccc2)c2c1CC(C)(C)O2	-66
Cc1cc(C)c(NC(=O)C(C)(C)CCCCOCc2ccccc2)c2c1CC(C)(C)O2	-50

System: Rattus norvegicus
Assay: Total cholesterol lowering activity tested by administered orally to cholesterol fed rats at dose 0.3(mg/kg) once a day for 3 days
Assay type: functional
How it was run: as §1

Structure (SMILES)	Change [%]
CCCCCCCCCCC(C)(C)C(=O)Nc1c(OC)ccc2c1OCCC2=O	-66
CCCCCCCCCCC(C)(C)C(=O)Nc1c(C)c(N(C)C)c(C)c2c1OC(C)(C)C2	-71
Cc1cc(C)c(NC(=O)C(C)(C)CCCCCCOc2ccc(Cl)cc2)c2c1CC(C)(C)O2	-64
CCCCCCCCCCC(C)(C)C(=O)Nc1c(C)cc(C)c2c1OC(C)(C)C2	-44

Organism: Rattus norvegicus
Assay: Inhibitory activity against foam cell formation (acetyl-LDL-induced cholesteryl ester accumulation) in rat peritoneal macrophages
Assay type: functional
How it was run: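 Peritoneal macrophages were prepared from rats. The IC₅₀ was determined for inhibition of acetyl-human-LDL-induced cellular cholesteryl ester accumulation.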

pIC50	Structure (SMILES)
6.80	CCCCCCCCCCC(C)(C)C(=O)Nc1c(OC)ccc2c1OCCC2=O
6.19	CCCCCCCCCCC(C)(C)C(=O)Nc1c(C)cc(C)c2c1OC(C)(C)C2
5.42	CCCCCCCCCCC(C)(C)C(=O)Nc1c(OC)cc(OC)cc1OC [CL-976]

Second part, the molecule before the results:

Structure (SMILES)	pIC50
CCCCCCCCCCC(C)(C)C(=O)Nc1c(C)c(N(C)C)c(C)c2c1OC(C)(C)C2	7.52
Cc1cc(C)c(NC(=O)C(C)(C)CCCCCCOc2ccc(Cl)cc2)c2c1CC(C)(C)O2	5.82

Biological target: O-acyltransferase (Oryctolagus cuniculus, UniProt G1SFD9)
Assay: Inhibitory activity against Acyl coenzyme A:cholesterol acyltransferase 1 obtained from rabbit intestine microsomes
How it was run: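 Enzyme source was small-intestinal mucosa microsomes from cholesterol-fed rabbits. The substrate was [1-¹⁴C]oleoyl-CoA.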

pIC50	Structure (SMILES)
6.30	CCCCCCCCCCC1(C(=O)Nc2cccc3c2OC(C)(C)C3)CCCC1
6.48	Cc1cc(C)c(NC(=O)C(C)(C)CCCCOc2ccc(Cl)cc2)c2c1CC(C)(C)O2
6.77	CCCCCCCCCCC1(C(=O)Nc2c(C)cc(C)c3c2OC(C)(C)C3)CCCC1
< 6.70	CCCOCCCCCCOc1ccc(C(=O)Nc2c(C)cc(C)c3c2OC(C)(C)C3)cc1
7.59	CCCCCCCCCCCCCCCC(=O)Nc1c(C)cc(C)c2c1OC(C)(C)C2
6.59	Cc1cc(C)c(NC(=O)C(C)(C)CCCOc2ccc(Cl)cc2)c2c1CC(C)(C)O2
< 6.70	Cc1cc(C)c(NC(=O)c2ccc(OCCCCCCOc3ccc(Cl)cc3)cc2)c2c1CC(C)(C)O2
7.23	CCCCCCCCCCC(C)(C)C(=O)Nc1c(C)c(N)c(C)c2c1OC(C)(C)C2
7.48	CCCCCCCCCCCCC(C)(C)C(=O)Nc1c(C)cc(C)c2c1OC(C)(C)C2
6.85	CCCCCCCCC(C)(C)C(=O)Nc1c(C)cc(C)c2c1OC(C)(C)C2
< 6.30	Cc1cc(C)c(NC(=O)C(C)(C)CCCCCCN2CCCCC2)c2c1CC(C)(C)O2
6.82	Cc1cc(C)c(NC(=O)C(C)(C)CCCCCOc2ccc(Cl)cc2)c2c1CC(C)(C)O2
6.05	CCCCCCCCCCCCCCCC(=O)Nc1cccc2c1OC(C)(C)C2
< 6.70	CCCCCCCCOc1ccc(C(=O)Nc2c(C)cc(C)c3c2OC(C)(C)C3)cc1
6.92	Cc1cc(C)c(NC(=O)C(C)(C)CCCCCc2ccccc2)c2c1CC(C)(C)O2

Further lines, the molecule ahead of its results:

Structure (SMILES)	pIC50
Cc1cc(C)c(NC(=O)C(C)(C)CCCc2ccc(CC(C)C)cc2)c2c1CC(C)(C)O2	7.40
Cc1cc(C)c(NC(=O)C(C)(C)CCCCCOc2ccccc2)c2c1CC(C)(C)O2	7.07
Cc1cc(C)c(NC(=O)C(C)(C)CCCCc2ccccc2)c2c1CC(C)(C)O2	6.68
Cc1ccc(OCCCCCCC(C)(C)C(=O)Nc2c(C)cc(C)c3c2OC(C)(C)C3)cc1	7.30
Cc1cc(C)c(NC(=O)C(C)(C)CCCCCCOc2ccc(Cl)cc2)c2c1CC(C)(C)O2	7.12
CCCCCCCCCCC1(C(=O)Nc2c(C)ccc3c2OC(C)(C)C3)CCCC1	6.62
Cc1cc(C)c(NC(=O)C(C)(C)CCCCCCc2ccccc2)c2c1CC(C)(C)O2	7.09
CCCCCCCCCCOc1ccc(C(=O)Nc2c(C)cc(C)c3c2OC(C)(C)C3)cc1	7.52
CCCCCCCCCCCCOc1ccc(C(=O)Nc2c(C)cc(C)c3c2OC(C)(C)C3)cc1	7.05
CCCCCCCCCCC(C)(C)C(=O)Nc1c(C)c([N+](=O)[O-])c(C)c2c1OC(C)(C)C2	7.44

System: Rattus norvegicus
Assay: Total cholesterol lowering activity tested by administered orally to rats at dose 1(mg/kg) once a day for 3 days
Assay type: functional
How it was run: as §1

Structure (SMILES)	Change [%]
CCCCCCCCCCC(C)(C)C(=O)Nc1c(C)c(N(C)C)c(C)c2c1OC(C)(C)C2	-88
Cc1cc(C)c(NC(=O)C(C)(C)CCCCCCOc2ccc(Cl)cc2)c2c1CC(C)(C)O2	-75
CCCCCCCCCCC(C)(C)C(=O)Nc1c(C)cc(C)c2c1OC(C)(C)C2	-61
Cc1cc(C)c(NC(=O)C(C)(C)CCCCCOc2ccc(Cl)cc2)c2c1CC(C)(C)O2	-64

System: Rattus norvegicus
Assay: Total cholesterol lowering activity tested by administered orally to rats at dose 3(mg/kg) once a day for 3 days
Assay type: functional
How it was run: as §1

Structure (SMILES)	Change [%]
Cc1cc(C)c(NC(=O)C(C)(C)CCCc2ccc(CC(C)C)cc2)c2c1CC(C)(C)O2	-57
CCCCCCCCCCOc1ccc(C(=O)Nc2c(C)cc(C)c3c2OC(C)(C)C3)cc1	0

System: Rattus norvegicus
Assay: Total cholesterol lowering activity tested by administered orally to cholesterol fed rats at dose 3(mg/kg) once a day for 3 days
Assay type: functional
How it was run: as §1

Structure (SMILES)	Change [%]
CCCCCCCCCCC(C)(C)C(=O)Nc1c(OC)cc(OC)cc1OC [CL-976]	-50

Biological target: Sterol O-acyltransferase 1 (Oryctolagus cuniculus)
Assay: Inhibitory activity against Acyl coenzyme A:cholesterol acyltransferase 1 obtained from rabbit liver microsomes

pIC50	Structure (SMILES)
7.80	CCCCCCCCCCC(C)(C)C(=O)Nc1c(OC)ccc2c1OCCC2=O
